# Screens as filed in PubChem BioAssay.
# A selection: hits, their analogues and other compounds. The true share with any hit is near 2.5%.
# Fh CTSL1 inh = Fasciola hepatica cathepsin L1 inhibitors, primary screen, counter-screen for PFM18AAP inhibitor project, biochemical, QFRET, fluorogenic peptide substrate; recombinant F. hepatica cathepsin L1, Z-Leu-Arg-MCA fluorescence; inhibition, % at 5.96 µM; hit rate 0.49% among 300,000; AID 1906, 2009;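 active = inhibition above the mean of all tested compounds plus 3 SD, set per screening campaign, cut at about 17% in these data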;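 also: 0% = plate median of test compound wells and 100% = 1 µM Z-Phe-Ala-diazomethylketone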
# TDP2 inh = human TDP2 enzyme inhibitors, primary screen, biochemical, epi absorbance, recombinant enzyme. Tyrosyl-DNA phosphodiesterase 2 (Homo sapiens), O95551. T5PNP hydrolysis, p-nitrophenol absorbance 415 nm. inhibition, % at 12.8 µM. hit rate 0.34% among 370,000;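 active = inhibition above the mean of all tested compounds plus 3 SD, set per campaign, cut at about 25% in these data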;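 also: 0% = DMSO with enzyme and 100% = buffer with substrate but no TDP2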
# Target sequence (O95551 whole entry, looked up): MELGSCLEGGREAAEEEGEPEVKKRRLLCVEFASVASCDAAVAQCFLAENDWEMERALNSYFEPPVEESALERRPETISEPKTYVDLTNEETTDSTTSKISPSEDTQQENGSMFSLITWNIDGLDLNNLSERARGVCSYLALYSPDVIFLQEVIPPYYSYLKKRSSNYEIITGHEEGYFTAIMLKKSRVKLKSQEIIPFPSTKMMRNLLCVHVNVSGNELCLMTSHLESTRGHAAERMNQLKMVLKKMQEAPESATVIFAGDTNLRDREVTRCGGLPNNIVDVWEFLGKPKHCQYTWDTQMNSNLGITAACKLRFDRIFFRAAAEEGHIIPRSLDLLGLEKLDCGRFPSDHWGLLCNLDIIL
#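 Assay system: Recombinant human TDP2 | Quantity: 120 nM TDP2 per well | Incubation: 2 h at 37 °C | Signal: Epi absorbance | Evaluation: Percent inhibition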
# PAD4 inh = human PAD4 inhibitors, primary screen, biochemical, fluorescence polarization, 1536-well format; recombinant PAD4, RCA probe fluorescence polarization; hit rate 0.41% among 330,000; inhibition, % at 6.36 µM;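 active = percent inhibition above a cutoff equal to the mean of all tested compounds plus 3 SD, cut at about 15% in these data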;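 also: 0% = PAD4 with RCA probe and DMSO and 100% = probe without PAD4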
# PRMT1 inh = PRMT1 methyltransferase inhibitors, primary screen, biochemical, fluorescence polarization | hit rate 1.3% among 370,000 | Protein arginine N-methyltransferase 1 (Homo sapiens), Q99873 | recombinant PRMT1, activity-based probe fluorescence polarization | inhibition, % at 2.79 µM;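 active = inhibition above about 21% made by adding two undisclosed values, limit read from the data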
# GSTO1 inh = inhibitors of recombinant GSTO1, primary screen, counter-screen for RBBP9 inhibitor project, biochemical, fluorescence polarization. Glutathione S-transferase omega-1 (Homo sapiens), P78417. hit rate 1.1% among 300,000. inhibition, % at 5.96 µM. activity-based probe fluorescence polarization;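 active = inhibition above the campaign mean inhibition plus 3 SD, cut at about 35% in these data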;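 also: 0% = GSTO1-1 with DMSO and 100% = wells lacking GSTO1-1 enzyme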
# Target sequence (P78417 whole entry, looked up): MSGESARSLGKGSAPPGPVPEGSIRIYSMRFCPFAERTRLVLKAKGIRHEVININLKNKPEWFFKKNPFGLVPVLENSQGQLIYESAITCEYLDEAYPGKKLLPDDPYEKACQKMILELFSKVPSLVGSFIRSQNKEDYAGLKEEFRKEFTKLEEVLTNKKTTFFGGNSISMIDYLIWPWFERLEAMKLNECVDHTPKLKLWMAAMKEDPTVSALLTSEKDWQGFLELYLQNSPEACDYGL
# PRMT1 confirm = PRMT1 methyltransferase inhibitors, confirmation, biochemical, fluorescence polarization, triplicate | shares compounds with PRMT1 inh | recombinant His-PRMT1, activity-based probe fluorescence polarization | inhibition, % at 2.79 µM | hit rate 42% among 3,300 | AID 687036, 2013;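 active = mean inhibition across replicates above the hit cutoff derived for the earlier primary screen, cut at about 22% in these data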
# Numbers without * were called inactive; · = not tested or not shown.
SMILES,Fh CTSL1 inh,TDP2 inh,PAD4 inh,PRMT1 inh,GSTO1 inh,PRMT1 confirm
O=c1[nH]c2cc3c(cc2cc1CN(Cc1cccnc1)Cc1nnnn1Cc1ccco1)OCCO3,6.3,-8.4,-5.3,34.9*,17.0,26.5*
COC(=O)[C@]12C[C@H](CC(=O)N3CCN(C(=O)C4CC4)CC3)C(=O)N(Cc3cccc4ccccc34)C1=C[C@H](COCc1ccccc1)O[C@@H]2C,·,-18.4,·,-6.0,·,·
CCCOc1ccc(Cc2nn3c(=O)/c(=C/c4ccco4)sc3nc2=O)cc1,-0.9,-16.4,1.1,33.3*,14.0,7.4
CCCC(=O)OCCNc1cc(Sc2nccn2C)c2nonc2c1[N+](=O)[O-],-1.2,4.0,1.9,71.9*,13.0,40.0*
Cc1cc(Br)cn2c(Cc3cccc(F)c3)c(-c3ccco3)nc12,·,-0.3,·,34.9*,·,30.1*
CCN1CCCC1CNC(=O)Cn1nc(C)n2c(cc3cc(F)ccc32)c1=O (centres undefined),1.5,7.6,-1.5,33.2*,1.7,2.4
CCCCNS(=O)(=O)/C=C/c1ccc(F)cc1CNC(=O)OC(C)(C)C,·,-5.6,·,-2.2,·,·
CCOc1cc(/C=C2/C(=N)N3N=C(CC)SC3=NC2=O)ccc1OC(=O)c1ccco1,-0.6,9.1,-0.1,-1.2,3.4,·
CCc1c(O)nc(SCC(=O)Nc2cc(C)on2)n(-c2ccccc2)c1=O,-3.8,-4.6,-1.2,53.1*,1.8,23.7*
COc1ccc(/C=C2/CCC(CN3CCOCC3)C2=O)cc1 (centres undefined),·,2.6,·,53.4*,·,60.7*
CCCOc1cc(N)ccc1C(=O)OCCN(CC)CC,-5.5,-5.2,-2.0,-3.0,5.8,·
O=C(CSc1nccn(-c2ccc3c(c2)OCCO3)c1=O)Nc1ccccc1,3.2,21.6,-2.5,44.9*,2.5,23.8*
COc1ccc(Cn2c(NC(=O)c3ccccc3)nc(Cc3ccccc3)c2Cc2ccccc2)cc1,·,-5.3,·,-12.2,·,·
CC1(C)C=Cc2ccc(O)c(C(=O)/C=C/c3ccccc3)c2O1,·,-3.2,·,-1.2,·,·
O=C1CCCN1CCC1CCN(C2CC(=O)N(c3ccc(Cl)cc3)C2=O)CC1 (centres undefined),7.6,-6.5,-6.1,50.4*,-1.9,9.1
Clc1ccc(CN2CCN(/N=C/c3ccco3)CC2)cc1,8.4,2.5,-2.4,-0.8,2.8,·
Cc1ccc(C(=O)Nc2ncc3c(n2)CC(c2ccco2)CC3=O)cc1 (centres undefined),-1.6,-0.4,-2.2,33.2*,-5.0,3.6
O=C1CC(N2CCC(O)(c3ccc(Cl)cc3)CC2)C(=O)N1Cc1ccc(N2CCCC2=O)cc1 (centres undefined),3.1,6.3,-0.2,63.0*,7.7,4.4
O=C(CSc1ccccn1)N1CCN(c2cccc(Cl)c2)CC1,1.3,-6.4,-0.8,46.8*,-4.8,53.0*
O=C1C=CC(=O)N1,-3.4,-15.3,-2.2,78.5*,1.2,86.7*
COC(=O)[C@H](CC(C)C)N1Cc2nnn(Cc3ccccc3)c2-c2ccccc2S1(=O)=O,·,-8.6,·,-5.6,·,·
COc1ccc(-c2nc3ccccc3nc2-c2ccc(OC)c(OC)c2)cc1OC,3.3,19.4,-0.4,0.7,1.9,·
NC(=O)c1c(N)[nH]c(C(=O)c2ccccc2)c1-c1ccccc1,·,6.3,·,-0.2,·,·
CCOc1ccc(-n2c(SCC(=O)c3ccc4ccccc4c3)nnc2-c2ccc(OC)cc2)cc1,·,-5.3,·,0.3,·,·
Clc1cc(Cl)cc(CNC2CCC23CCCCC3)c1 (centres undefined),·,3.9,·,-1.5,·,·
SMILES,Fh CTSL1 inh,TDP2 inh,PAD4 inh,PRMT1 inh,GSTO1 inh,PRMT1 confirm
CCN=C1SC(CC(=O)NCc2ccccc2)C(=O)N1CC (centres undefined),0.6,-3.6,-3.2,78.4*,-1.4,5.5
C/C(C=NNC(=O)CSc1nnc(-c2ccc(Cl)cc2)n1-c1ccc(C)cc1)=C\c1ccccc1,·,-0.6,·,-2.5,·,·
Cc1ccc(C2CC(c3ccccc3)=NN2C(=S)Nc2ccccc2)o1 (centres undefined),4.4,2.4,-13.2,50.6*,0.6,0.0
CCC(C)c1c(O)nc(SCC(=O)Nc2ccccc2)[nH]c1=O (centres undefined),5.2,8.2,7.2,3.3,20.5,·
CCOC(=O)c1sc(NC(=O)C(C)C)c(C#N)c1C,-0.3,-8.8,-0.8,29.1*,8.4,2.2
COCCCN1C(=O)[C@H](CC(=O)NCc2cccc3ccccc23)[C@]2(C(=O)OC)CCCCC=C12,·,2.2,·,1.4,·,·
CCOc1ccccc1NC(=O)CSc1c(C)n[nH]c1C,-1.9,-19.4,4.1,25.1*,1.3,20.6
Oc1c(C=Nc2cccc3cccnc23)sc2ccccc12,-6.1,12.0,0.7,30.5*,6.6,32.4*
O=C(O)c1cccc(-n2c(O)c(C=C3N=c4ccccc4=N3)sc2=S)c1,-2.1,-8.5,-3.6,31.0*,-20.0,5.2
Cc1ccc(CNC(=O)CCS(=O)(=O)c2cc(Br)cc3c2N(C(=O)C2CC2)CC3)o1,2.9,-0.7,1.7,48.5*,3.7,2.7
N#Cc1c(Nc2ccccc2)sc(C(=O)c2ccc(F)cc2)c1N,0.6,8.3,-8.8,-3.2,-6.5,·
C=CCN1C[C@@H](COCc2ccccc2)Oc2cc(F)ccc2S1(=O)=O,·,5.8,·,3.5,·,·
CCN(CC)c1ccc(NC(=O)c2ccccc2)cc1S(=O)(=O)Nc1ccccc1OC,1.1,-6.6,1.8,26.6*,4.5,10.1
O=C(OCCN1CCN(C2CN(Cc3cn(Cc4ccccc4F)nn3)S(=O)(=O)C2)CC1)c1cc2ccccc2o1 (centres undefined),·,-0.7,·,-10.0,·,·
NC(=O)SCC(=O)Nc1ccccc1C(=O)O,-7.1,0.4,8.8,36.6*,1.0,81.2*
COc1ccc(C(c2c(C)n(C)n(-c3ccccc3)c2=O)c2c(C)n(C)n(-c3ccccc3)c2=O)cc1OC,1.1,-16.4,-4.6,-0.1,-7.0,·
COc1ccc(Br)cc1C(=O)Nc1cc(C)cc(C)c1,0.6,3.4,-0.9,1.0,4.5,·
COC(=O)CSc1nnc(-c2ccc(NS(=O)(=O)c3ccc(Cl)s3)cc2)o1,·,5.9,·,-1.3,·,·
N#Cc1c(-c2ccccc2)nc(SCC(=O)Nc2ccccc2)[nH]c1=O,4.5,-3.7,-0.2,2.1,-7.8,·
Fc1ccccc1Nc1n[nH]c(=S)s1,1.6,-0.6,5.0,7.6,-0.9,·
CCn1c(COc2ccccc2)nnc1SCC(=O)CC(=O)Nc1ccccc1OC,6.9,3.4,0.7,0.4,-11.7,·
